# Experiments:
# [1] = target: T1, Adrenergic receptor alpha-2 (Rattus norvegicus, UniProt P22086+P19328+P22909); test: Displacement of [3H]-Clonidine from alpha2 adrenergic receptor in rat brain cerebral cortex membranes by liquid scintillation counting analysis; format: cell membranes, Membrane
# T1 sequence (P22086 whole entry): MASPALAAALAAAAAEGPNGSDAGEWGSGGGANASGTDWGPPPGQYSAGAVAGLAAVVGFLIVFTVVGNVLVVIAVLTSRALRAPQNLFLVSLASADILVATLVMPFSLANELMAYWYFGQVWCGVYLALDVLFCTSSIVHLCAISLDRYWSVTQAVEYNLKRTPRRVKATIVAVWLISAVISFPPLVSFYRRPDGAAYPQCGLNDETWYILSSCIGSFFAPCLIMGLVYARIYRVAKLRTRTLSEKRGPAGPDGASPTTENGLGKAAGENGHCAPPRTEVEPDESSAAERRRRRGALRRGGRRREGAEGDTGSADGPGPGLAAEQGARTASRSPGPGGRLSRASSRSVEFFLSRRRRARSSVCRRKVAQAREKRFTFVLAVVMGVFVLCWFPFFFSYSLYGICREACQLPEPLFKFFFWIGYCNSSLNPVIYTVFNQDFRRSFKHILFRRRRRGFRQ
# T1 sequence (P19328 whole entry): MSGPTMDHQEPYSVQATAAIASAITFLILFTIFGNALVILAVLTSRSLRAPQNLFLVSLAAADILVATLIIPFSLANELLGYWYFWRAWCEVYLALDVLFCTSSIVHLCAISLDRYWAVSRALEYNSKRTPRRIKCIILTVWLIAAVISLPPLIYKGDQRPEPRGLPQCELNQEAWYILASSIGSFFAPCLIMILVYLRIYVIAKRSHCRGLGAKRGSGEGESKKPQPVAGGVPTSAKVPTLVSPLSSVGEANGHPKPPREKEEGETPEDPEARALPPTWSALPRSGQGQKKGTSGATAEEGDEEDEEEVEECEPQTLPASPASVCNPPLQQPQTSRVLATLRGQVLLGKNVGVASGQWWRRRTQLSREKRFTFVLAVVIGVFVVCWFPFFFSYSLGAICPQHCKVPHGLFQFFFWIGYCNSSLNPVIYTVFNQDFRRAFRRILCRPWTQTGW
# T1 sequence (P22909 whole entry): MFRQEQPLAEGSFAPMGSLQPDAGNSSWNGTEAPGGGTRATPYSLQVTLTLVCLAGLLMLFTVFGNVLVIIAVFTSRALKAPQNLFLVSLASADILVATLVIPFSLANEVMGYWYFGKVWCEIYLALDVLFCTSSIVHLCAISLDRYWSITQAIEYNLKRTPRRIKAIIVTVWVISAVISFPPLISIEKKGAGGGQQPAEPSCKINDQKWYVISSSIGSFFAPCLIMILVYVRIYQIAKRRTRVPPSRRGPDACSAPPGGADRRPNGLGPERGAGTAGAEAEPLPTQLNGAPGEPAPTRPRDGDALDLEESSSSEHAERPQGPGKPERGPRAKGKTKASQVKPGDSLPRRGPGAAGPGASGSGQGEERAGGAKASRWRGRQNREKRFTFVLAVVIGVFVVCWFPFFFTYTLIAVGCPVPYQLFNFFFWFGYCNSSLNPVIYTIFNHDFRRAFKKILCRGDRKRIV
# In short: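 Rat cerebral cortex homogenized in ice-cold 50 mM Tris–HCl (pH 7.6), spun at 20,000 g for 20 min (0–4 °C), resuspended and spun again. Membranes incubated with 0.2 nM [3H]-prazosin (α1) or 2 nM [3H]-clonidine (α2) and seven to eight compound concentrations (10^-11 to 10^-4 M). Non-specific binding defined with 10 µM phentolamine (prazosin) or 10 µM clonidine (clonidine). Ended by GF/C filtration, counted by liquid scintillation. Run in duplicate; Ki from two independent experiments.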
# [2] = target: T2, Alpha-1B adrenergic receptor (Homo sapiens, UniProt P35368); test: Intrinsic activity at human alpha1B adrenergic receptor expressed in CHOK1 cells co-expressing aequorin assessed as inhibition of agonist induced calcium mobilization preincubated for 15 mins followed by agonist addition measured for 20 secs in presence of coelenterazine H by luminescence assay; format: cell-based, CHO-K1
# T2 sequence (P35368 whole entry): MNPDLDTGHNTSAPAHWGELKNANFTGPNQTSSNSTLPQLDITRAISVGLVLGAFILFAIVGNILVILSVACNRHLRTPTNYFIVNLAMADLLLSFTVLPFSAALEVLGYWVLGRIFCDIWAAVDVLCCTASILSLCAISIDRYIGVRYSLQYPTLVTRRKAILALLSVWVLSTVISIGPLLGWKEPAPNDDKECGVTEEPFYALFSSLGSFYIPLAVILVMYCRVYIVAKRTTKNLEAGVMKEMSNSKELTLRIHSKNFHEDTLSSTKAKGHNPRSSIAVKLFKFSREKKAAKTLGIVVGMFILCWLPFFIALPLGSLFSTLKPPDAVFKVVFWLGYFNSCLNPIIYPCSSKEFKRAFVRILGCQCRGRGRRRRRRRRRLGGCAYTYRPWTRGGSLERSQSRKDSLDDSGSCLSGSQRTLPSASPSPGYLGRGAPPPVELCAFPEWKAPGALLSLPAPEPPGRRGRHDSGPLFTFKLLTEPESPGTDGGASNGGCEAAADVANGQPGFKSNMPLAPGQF
# In short: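 Frozen ready-to-use cells stably expressing α1B receptor and aequorin, resuspended in assay buffer with 5 µM coelenterazine h and rotated overnight at rt in the dark. Diluted to 5000 cells/20 µL. Agonist mode: cells injected onto ligands, light recorded 20 s. Antagonist mode: 15 min with compound at room temperature, then agonist at 3× EC80 final, light recorded 20 s. Mean EC50 from three experiments.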
# [3] = Selectivity ratio of EC50 for human alpha1B adrenergic receptor expressed in CHOK1 cells co-expressing aequorin assessed as inhibition of agonist induced calcium mobilization to EC50 for alpha1A adrenergic receptor (unknown origin) assessed as inhibition of agonist induced effect; format: cell-based; conditions: cho-k1
Compound,Ki [1] [nM],EC50 [2] [nM],Ratio EC50 [3]
COc1ccccc1OCCN1CCC(CNS(=O)(=O)c2cc(Cl)ccc2F)CC1,1345,12.7,0.08
CC(C)Oc1ccccc1OCCN1CCC(CNS(=O)(=O)c2cccc(Cl)c2F)CC1,1212,42.1,3.8
COc1ccc(S(=O)(=O)NC2CCN(CCOc3ccccc3OC)CC2)cc1OC,2140,461,2.4
COc1ccccc1OCCN1CCC(CNS(=O)(=O)c2cccc(Cl)c2)CC1,439,15.5,0.13
COc1ccc(S(=O)(=O)NCC2CCN(CCOc3ccccc3OC)CC2)cc1OC,644,599,3.73
COc1ccccc1OCCN1CCC(CNS(=O)(=O)c2cncc3ccccc23)CC1,695,515,3.68

# More lines, in order of falling EC50 [2], values ahead:
Ki [1] [nM],EC50 [2] [nM],Compound,Ratio EC50 [3]
297,608,COc1ccccc1OCCN1CCC(NS(=O)(=O)c2cncc3ccccc23)CC1,6.1
947,105,CC(C)Oc1ccccc1OCCN1CCC(CNS(=O)(=O)c2cccc3cccnc23)CC1,3.07
678,14.1,COc1ccccc1OCCN1CCC(CNS(=O)(=O)c2cccc(Cl)c2F)CC1,0.17
